{"source": "paper PMC4207547", "about": "(Journal of Medicinal Chemistry, 2014)", "key": {"CXCR2": {"molecular_target": "T1, CXCR2 (Homo sapiens, UniProt P25025)", "T1 sequence (P25025 1-360)": "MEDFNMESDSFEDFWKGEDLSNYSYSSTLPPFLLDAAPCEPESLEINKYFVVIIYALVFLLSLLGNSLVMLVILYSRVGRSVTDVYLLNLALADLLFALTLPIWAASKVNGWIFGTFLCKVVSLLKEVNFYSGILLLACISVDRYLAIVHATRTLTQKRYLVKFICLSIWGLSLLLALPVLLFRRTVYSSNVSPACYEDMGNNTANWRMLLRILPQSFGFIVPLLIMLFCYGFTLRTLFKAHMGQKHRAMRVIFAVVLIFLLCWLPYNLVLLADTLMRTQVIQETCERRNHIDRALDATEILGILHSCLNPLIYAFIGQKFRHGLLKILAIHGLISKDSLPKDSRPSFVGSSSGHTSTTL", "test": "CXCL1-stimulated Ca2+ flux in whole human neutrophils", "type": "cell-based", "settings": "for activity against CXCL1-stimulated Ca2+ flux, in words: SAR discussion; for inhibition at 5 µM: read-out: inhibition of CXCL1-mediated intracellular Ca2+ release", "procedure,_shortened": "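Human neutrophils were isolated from blood by dextran sedimentation, Histopaque 1077 gradient and hypotonic RBC lysis (>95% pure, >98% viable). Cells were loaded with FLIPR Calcium 3 dye in HEPES-buffered Ca/Mg-free HBSS with compound or 1% DMSO for 30 min at 37 °C, then resuspended in HEPES-HBSS with Ca2+/Mg2+ and challenged with CXCL1.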"}, "CXCR1": {"tested_on": "CXCR1", "settings": "cited from earlier work"}, "[1]": {"settings": "CXCL1-stimulated Ca2+ flux, hPMNs"}}, "data": [{"compound": "CCOP(=O)(CSc1ccc(C(=O)Nc2ccc(F)cc2)cn1)OCC", "note": "[Compound 12, Diethyl (5-(4-fluorophenylcarbamoyl)pyridin-2-ylthio)methylphosphonate]", "values": [{"measurement": "activity against CXCL1-stimulated Ca2+ flux, in words", "setting": "CXCR2; hPMNs", "value": "loss of activity"}]}, {"compound": "O=C(Nc1ccc(F)cc1)c1ccc(SC[N+](=O)[O-])nc1", "note": "[Compound 11, N-(4-Fluorophenyl)-6-(nitromethylthio)nicotinamide]", "values": [{"measurement": "activity against CXCL1-stimulated Ca2+ flux, in words", "setting": "CXCR2; hPMNs", "value": "loss of activity"}]}, {"compound": "O=C(Nc1ccc(F)cc1)c1ccc(SC2CCOC2=O)nc1", "note": "(stereo not shown) [Compound 9, N-(4-Fluorophenyl)-6-(2-oxotetrahydrofuran-3-ylthio)nicotinamide]", "values": [{"measurement": "activity against CXCL1-stimulated Ca2+ flux, in words", "setting": "CXCR2; hPMNs", "value": "loss of activity"}]}, {"compound": "O=C(O)c1ccc(NC(=O)c2ccc(SCc3ccccc3B(O)O)nc2)cc1", "note": "[Compound 55, 4-(6-(2-Boronobenzylthio)nicotinamido)benzoic acid]", "values": [{"measurement": "activity against CXCL1-stimulated Ca2+ flux, in words", "setting": "CXCR2; hPMNs", "value": "abrogated all activity"}]}, {"compound": "COC(=O)c1ccc(CSc2ccc(C(=O)Nc3ccc(F)cc3)cn2)cc1", "note": "[Compound 46, Methyl 4-((5-(4-Fluorophenylcarbamoyl)pyridin-2-ylthio)methyl)benzoate]", "values": [{"measurement": "activity against CXCL1-stimulated Ca2+ flux, in words", "setting": "CXCR2; hPMNs", "value": "inactive"}]}, {"compound": "O=C(Nc1ccc(F)cc1)c1ccc(SCC2CCCCO2)nc1", "note": "(stereo not shown) [Compound 13, N-(4-Fluorophenyl)-6-((tetrahydro-2H-pyran-2-yl)methylthio)nicotinamide]", "values": [{"measurement": "inhibition at 5 µM", "setting": "CXCR2", "value": "> 50", "unit": "%"}]}, {"compound": "O=C(Nc1ccc(F)cc1)c1ccc(SCS(=O)(=O)c2ccccc2)nc1", "note": "[Compound 10, N-(4-Fluorophenyl)-6-(phenylsulfonylmethylthio)nicotinamide]", "values": [{"measurement": "activity against CXCL1-stimulated Ca2+ flux, in words", "setting": "CXCR2; hPMNs", "value": "loss of activity"}]}, {"compound": "O=C(Nc1ccc(F)cc1)c1ccc(Sc2ccccc2)nc1", "note": "[Compound 45, N-(4-Fluorophenyl)-6-(phenylthio)nicotinamide]", "values": [{"measurement": "activity against CXCL1-stimulated Ca2+ flux, in words", "setting": "CXCR2; hPMNs", "value": "loss of activity"}]}, {"compound": "O=C(Nc1ccc(OC(F)(F)F)cc1)c1ccc(SCc2ccccc2B(O)O)nc1", "note": "[Compound 54, 2-((5-(4-(Trifluoromethoxy)phenylcarbamoyl)pyridin-2-ylthio)methyl)phenylboronic acid]", "values": [{"measurement": "fold reduction in activity relative to 7", "setting": "CXCR2; [1]", "value": 7, "unit": "fold"}]}, {"compound": "O=C(Nc1ccc(F)cc1)c1ccc(SCC2CCCO2)nc1", "note": "(stereo not shown) [Compound 20, N-(4-Fluorophenyl)-6-((tetrahydrofuran-2-yl)methylthio)nicotinamide]", "values": [{"measurement": "inhibition at 5 µM", "setting": "CXCR2", "value": "> 50", "unit": "%"}]}, {"compound": "O=C(Nc1ccncc1)c1ccc(SCc2ccccc2B(O)O)nc1", "note": "[Compound 57, 2-((5-(Pyridin-4-ylcarbamoyl)pyridin-2-ylthio)methyl)phenylboronic acid]", "values": [{"measurement": "fold reduction in activity relative to 7", "setting": "CXCR2; [1]", "value": 14, "unit": "fold"}]}, {"compound": "COC(=O)c1ccccc1CSc1ccc(C(=O)Nc2ccc(F)cc2)cn1", "note": "[Compound 50, Methyl 2-((5-(4-Fluorophenylcarbamoyl)pyridin-2-ylthio)methyl)benzoate]", "values": [{"measurement": "fold improvement in potency relative to 2-carboxylate 51", "setting": "CXCR2; [1]", "value": 2, "unit": "fold"}]}, {"compound": "CC(C)Cc1ccc([C@@H](C)C(=O)NS(C)(=O)=O)cc1", "note": "[reparixin, Reparixin]", "values": [{"measurement": "effect on CXCL8 binding to CXCR1, in words", "setting": "CXCR1", "value": "no effect"}]}, {"compound": "O=C(Nc1ccc(F)cc1)c1ccc(SCc2ccc([N+](=O)[O-])o2)nc1", "note": "[Compound 22, N-(4-Fluorophenyl)-6-((5-nitrofuran-2-yl)methylthio)nicotinamide]", "values": [{"measurement": "inhibition at 5 µM", "setting": "CXCR2", "value": "> 50", "unit": "%"}]}, {"compound": "O=C(Nc1ccc(F)cc1)c1ccc(SCC2CCOCC2)nc1", "note": "[Compound 17, N-(4-Fluorophenyl)-6-((tetrahydro-2H-pyran-4-yl)methylthio)nicotinamide]", "values": [{"measurement": "inhibition at 5 µM", "setting": "CXCR2", "value": "> 50", "unit": "%"}]}, {"compound": "O=C(c1ccc(SCc2ccccc2B(O)O)nc1)N(CC1CCCCN1)c1ccc(F)cc1", "note": "(stereo not shown) [Compound 62, 2-((5-((4-Fluorophenyl)(piperidin-2-ylmethyl)carbamoyl)pyridin-2-ylthio)methyl)phenylboronic acid]", "values": [{"measurement": "activity against CXCL1-stimulated Ca2+ flux, in words", "setting": "CXCR2; hPMNs", "value": "completely devoid of activity"}]}, {"compound": "O=C(Nc1ccc(F)cn1)c1ccc(SCc2ccccc2B(O)O)nc1", "note": "[Compound 59, 2-((5-(5-Fluoropyridin-2-ylcarbamoyl)pyridin-2-ylthio)methyl)phenylboronic acid]", "values": [{"measurement": "fold reduction in activity relative to 7", "setting": "CXCR2; [1]", "value": 8, "unit": "fold"}]}, {"compound": "O=C(Nc1ccc(F)cc1)c1ccc(SCc2ccccc2)nc1", "note": "[Compound 30, 6-(Benzylthio)-N-(4-fluorophenyl)nicotinamide]", "values": [{"measurement": "inhibition at 5 µM", "setting": "CXCR2", "value": "> 50", "unit": "%"}]}, {"compound": "COC(=O)c1cccc(CSc2ccc(C(=O)Nc3ccc(F)cc3)cn2)c1", "note": "[Compound 48, Methyl 3-((5-(4-Fluorophenylcarbamoyl)pyridin-2-ylthio)methyl)benzoate]", "values": [{"measurement": "activity against CXCL1-stimulated Ca2+ flux, in words", "setting": "CXCR2; hPMNs", "value": "inactive"}]}, {"compound": "O=C(Nc1ccc(F)cc1)c1ccc(SCc2ccc(Cl)c(Cl)c2)nc1", "note": "[Compound 43, 6-(3,4-Dichlorobenzylthio)-N-(4-fluorophenyl)nicotinamide]", "values": [{"measurement": "inhibition at 5 µM", "setting": "CXCR2", "value": "> 50", "unit": "%"}]}, {"compound": "O=C(Nc1ccc(O)cc1)c1ccc(SCc2ccccc2B(O)O)nc1", "note": "[Compound 58, 2-((5-(4-Hydroxyphenylcarbamoyl)pyridin-2-ylthio)methyl)phenylboronic acid]", "values": [{"measurement": "fold reduction in activity relative to 7", "setting": "CXCR2; [1]", "value": 3, "unit": "fold"}]}, {"compound": "O=C(Nc1ccc(-c2nn[nH]n2)cc1)c1ccc(SCc2ccccc2B(O)O)nc1", "note": "[Compound 56, 2-((5-(4-(2H-Tetrazol-5-yl)phenylcarbamoyl)pyridin-2-ylthio)methyl)phenylboronic acid]", "values": [{"measurement": "activity against CXCL1-stimulated Ca2+ flux, in words", "setting": "CXCR2; hPMNs", "value": "abrogated all activity"}]}, {"compound": "O=C(c1ccc(SCc2ccccc2B(O)O)nc1)N(Cc1ccncc1)c1ccc(F)cc1", "note": "[Compound 61, 2-((5-((4-Fluorophenyl)(pyridin-4-ylmethyl)carbamoyl)pyridin-2-ylthio)methyl)phenylboronic acid]", "values": [{"measurement": "fold lower potency than 60", "setting": "CXCR2; [1]", "value": 11, "unit": "fold"}]}, {"compound": "O=C(Nc1ccc(F)cc1)c1ccc(SCc2ccncc2)nc1", "note": "[Compound 15, N-(4-Fluorophenyl)-6-(pyridin-4-ylmethylthio)nicotinamide]", "values": [{"measurement": "inhibition at 5 µM", "setting": "CXCR2", "value": "> 50", "unit": "%"}]}, {"compound": "CC1(C)OB(c2ccccc2CSc2ccc(C(=O)Nc3ccc(F)cc3)cn2)OC1(C)C", "note": "[Compound 53, N-(4-Fluorophenyl)-6-(2-(4,4,5,5-tetramethyl-1,3,2-dioxaborolan-2-yl)benzylthio)nicotinamide]", "values": [{"measurement": "fold reduction in activity relative to 7", "setting": "CXCR2; [1]", "value": "approximately 7 fold"}]}, {"compound": "O=C(Nc1ccc(F)cc1)c1ccc(SCc2ccccc2-c2nn[nH]n2)nc1", "note": "[Compound 52, 6-(2-(2H-Tetrazol-5-yl)benzylthio)-N-(4-fluorophenyl)nicotinamide]", "values": [{"measurement": "fold improvement in potency relative to 2-carboxylate 51", "setting": "CXCR2; [1]", "value": "~10", "unit": "fold"}]}, {"compound": "N-(4-Fluorophenyl)-6-(4-(5-methyl-1,2,4-oxadiazol-3-yl)benzylthio)nicotinamide [Compound 18]", "values": [{"measurement": "IC50", "setting": "CXCR2; inhibition of CXCL1-stimulated Ca2+ flux in whole hPMNs, mean ± standard error", "value": "> 5", "unit": "µM"}]}, {"compound": "O=C(O)CN(C(=O)c1ccc(SCc2ccccc2B(O)O)nc1)c1ccc(F)cc1", "note": "[Compound 63, 2-(6-(2-Boronobenzylthio)-N-(4-fluorophenyl)nicotinamido)acetic acid]", "values": [{"measurement": "activity against CXCL1-stimulated Ca2+ flux, in words", "setting": "CXCR2; hPMNs", "value": "A similar finding"}]}]}
